Laboratory results reported in PMC9302689 (British Journal of Clinical Pharmacology, 2022).

Key:
[1] = target: sigma non‐opioid intracellular receptor 1 (Homo sapiens, UniProt Q99720); test: In vitro binding affinity, sigma non-opioid intracellular receptor 1
[2] = Preclinical pharmacokinetic studies; assay type: in vivo; details: dogs and rats, oral administration
SERT = SERT (Homo sapiens, UniProt P31645); test: In vitro binding affinity, SERT; details: read-out: Ki, SERT; preclinical in vitro panel
SERT, sequence (P31645 whole entry, species assumed): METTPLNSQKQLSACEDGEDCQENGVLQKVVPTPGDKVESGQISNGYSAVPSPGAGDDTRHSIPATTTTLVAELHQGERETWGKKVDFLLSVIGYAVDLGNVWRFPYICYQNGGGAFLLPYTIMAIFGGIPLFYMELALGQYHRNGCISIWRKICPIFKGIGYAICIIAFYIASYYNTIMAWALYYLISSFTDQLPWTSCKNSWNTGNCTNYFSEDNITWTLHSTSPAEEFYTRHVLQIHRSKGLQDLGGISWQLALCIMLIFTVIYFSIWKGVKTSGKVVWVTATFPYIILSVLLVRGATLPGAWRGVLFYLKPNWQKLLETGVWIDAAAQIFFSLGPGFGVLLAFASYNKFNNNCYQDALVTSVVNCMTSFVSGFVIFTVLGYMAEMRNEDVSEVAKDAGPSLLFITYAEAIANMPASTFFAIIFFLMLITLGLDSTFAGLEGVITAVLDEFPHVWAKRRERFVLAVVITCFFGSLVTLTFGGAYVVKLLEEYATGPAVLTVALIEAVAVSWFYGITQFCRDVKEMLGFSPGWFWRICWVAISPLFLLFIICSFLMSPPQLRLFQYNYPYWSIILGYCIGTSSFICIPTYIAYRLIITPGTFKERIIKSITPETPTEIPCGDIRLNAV

healthy male subjects [3] = test: VAS Bond and Lader; assay type: in vivo, human; details: 12-hour post-dose period
In short: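 Subjects marked 16 horizontal 100 mm visual analogue scales twice pre-dose and at 0.5–10 h after a single dose or placebo. Three factors were derived: alertness from 9 scores, mood from 5 and calmness from 2. Change from baseline over 12 h was analysed by MMRM against pooled placebo, with baseline as covariate.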

α1B‐adrenoceptor = target: T1, α1B‐adrenoceptor (Homo sapiens, UniProt P35368); test: In vitro binding affinity, α1B-adrenoceptor; details: read-out: Ki, α1B-adrenoceptor; preclinical in vitro panel
T1 sequence (P35368 1-520): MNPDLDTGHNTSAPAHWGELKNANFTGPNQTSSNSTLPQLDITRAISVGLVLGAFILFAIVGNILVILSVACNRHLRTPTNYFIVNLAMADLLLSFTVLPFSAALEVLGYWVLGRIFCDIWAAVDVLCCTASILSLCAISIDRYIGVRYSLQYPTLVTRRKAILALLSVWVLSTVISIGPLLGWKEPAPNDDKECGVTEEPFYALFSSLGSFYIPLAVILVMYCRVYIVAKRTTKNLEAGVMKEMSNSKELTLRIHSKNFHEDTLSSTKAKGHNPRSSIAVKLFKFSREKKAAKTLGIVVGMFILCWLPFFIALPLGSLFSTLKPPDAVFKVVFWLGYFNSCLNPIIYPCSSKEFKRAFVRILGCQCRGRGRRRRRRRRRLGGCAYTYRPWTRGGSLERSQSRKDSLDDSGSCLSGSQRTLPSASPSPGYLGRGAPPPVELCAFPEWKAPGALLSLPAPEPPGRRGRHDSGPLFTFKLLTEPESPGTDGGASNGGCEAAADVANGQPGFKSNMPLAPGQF

healthy male subjects [4] = test: NeuroCart adaptive tracking; assay type: in vivo, human; details: 12-hour post-dose period
In short: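 Fasted healthy men received a single dose or placebo capsule. Testing was done in a quiet, dim room, one subject at a time, after training at screening. Runs were twice pre-dose and at 0.5–10 h post-dose. The read-out was mean circle speed as % of maximum over 3.5 min. Change from baseline over 12 h was analysed by MMRM against pooled placebo, with baseline as covariate.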

sigma non‐opioid intracellular receptor 1, sequence (Q99720 whole entry, species assumed): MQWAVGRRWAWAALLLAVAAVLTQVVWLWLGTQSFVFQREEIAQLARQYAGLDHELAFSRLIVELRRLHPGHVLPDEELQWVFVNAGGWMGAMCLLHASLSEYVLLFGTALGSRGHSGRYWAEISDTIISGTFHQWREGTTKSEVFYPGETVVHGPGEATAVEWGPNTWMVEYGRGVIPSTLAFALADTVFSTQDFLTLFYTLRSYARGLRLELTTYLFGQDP

## CN1CCC23CCCCC2C1Cc1ccc(C(N)=O)cc13 (stereo not drawn) [ALKS 7119, (9α, 13α)‐17‐methylmorphinan‐3‐carboxamide]
[1]
  Affinity for sigma non-opioid intracellular receptor 1 lower than for SERT: 900 fold
[2]
  median time to maximum plasma concentration (tmax): 30 min
SERT
  Ki: 35 nM
Healthy male subjects [3]; 3 mg single oral dose
  VAS Bond and Lader “calmness”, LSM CFB: 6.65 mm
  VAS Bond and Lader “mood”, LSM CFB: 6.17 mm
  VAS Bond and Lader “subjective alertness”, LSM CFB: 1.64 mm
Healthy male subjects [3]; 10 mg single oral dose
  VAS Bond and Lader “calmness”, LSM CFB: −0.31 mm
  VAS Bond and Lader “mood”, LSM CFB: −0.04 mm
  VAS Bond and Lader “subjective alertness”, LSM CFB: 0.03 mm
Healthy male subjects [3]; 25 mg single oral dose
  VAS Bond and Lader “calmness”, LSM CFB: −0.57 mm
  VAS Bond and Lader “mood”, LSM CFB: −0.14 mm
  VAS Bond and Lader “subjective alertness”, LSM CFB: 0.26 mm
Healthy male subjects [3]; 50 mg single oral dose
  VAS Bond and Lader “calmness”, LSM CFB: 3.6 mm
  VAS Bond and Lader “mood”, LSM CFB: 4.47 mm
  VAS Bond and Lader “subjective alertness”, LSM CFB: 0.96 mm
Healthy male subjects [3]; 75 mg single oral dose
  VAS Bond and Lader “calmness”, LSM CFB: 0.26 mm
  VAS Bond and Lader “mood”, LSM CFB: −0.82 mm
  VAS Bond and Lader “subjective alertness”, LSM CFB: −1.02 mm
Healthy male subjects [3]; 100 mg single oral dose
  VAS Bond and Lader “calmness”, LSM CFB: 0.58 mm
  VAS Bond and Lader “mood”, LSM CFB: 0.56 mm
  VAS Bond and Lader “subjective alertness”, LSM CFB: 0.57 mm
Healthy male subjects [3]; 125 mg single oral dose
  VAS Bond and Lader “calmness”, LSM CFB: 0.46 mm
  VAS Bond and Lader “mood”, LSM CFB: 1.63 mm
  VAS Bond and Lader “subjective alertness”, LSM CFB: −0.56 mm
Healthy male subjects [3]; 150 mg single oral dose
  VAS Bond and Lader “calmness”, LSM CFB: 2.59 mm
  VAS Bond and Lader “mood”, LSM CFB: 3.35 mm
  VAS Bond and Lader “subjective alertness”, LSM CFB: 1.94 mm
Healthy male subjects [3]; 175 mg single oral dose
  VAS Bond and Lader “calmness”, LSM CFB: 0.08 mm
  VAS Bond and Lader “mood”, LSM CFB: 0.11 mm
  VAS Bond and Lader “subjective alertness”, LSM CFB: −1.17 mm
Healthy male subjects [3]; 200 mg single oral dose
  VAS Bond and Lader “calmness”, LSM CFB: 0.68 mm
  VAS Bond and Lader “mood”, LSM CFB: 0.51 mm
  VAS Bond and Lader “subjective alertness”, LSM CFB: 0.09 mm
α1B‐adrenoceptor
  Ki: 1800 nM
Healthy male subjects [4]; 3 mg single oral dose
  Adaptive tracking, LSM CFB: 0.15%
Healthy male subjects [4]; 10 mg single oral dose
  Adaptive tracking, LSM CFB: 2.4%
Healthy male subjects [4]; 25 mg single oral dose
  Adaptive tracking, LSM CFB: 0.24%
Healthy male subjects [4]; 50 mg single oral dose
  Adaptive tracking, LSM CFB: 2.04%
Healthy male subjects [4]; 75 mg single oral dose
  Adaptive tracking, LSM CFB: 0.25%
Healthy male subjects [4]; 100 mg single oral dose
  Adaptive tracking, LSM CFB: 1.05%
Healthy male subjects [4]; 125 mg single oral dose
  Adaptive tracking, LSM CFB: 0.8%
Healthy male subjects [4]; 150 mg single oral dose
  Adaptive tracking, LSM CFB: 0.65%
Healthy male subjects [4]; 175 mg single oral dose
  Adaptive tracking, LSM CFB: 0.9%
Healthy male subjects [4]; 200 mg single oral dose
  Adaptive tracking, LSM CFB: 0.72%
